Experimental data as given in article PMC4942345 (Organic & biomolecular chemistry, 2016).
Where a SMILES comes first, the peptide text is derived from it. [ ]: non-standard residue; d: D form. The star is where a group is joined. Benzoyl(4-SO2NH2) = NS(=O)(=O)c1ccc(C(=O)*)cc1

Tests used:
hCAII [1] = target: T1, hCAII (Homo sapiens, UniProt P00918); experiment: Esterase activity inhibition; assay type: biochemical; conditions: from IC50 values
Method in brief: (§1)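 Commercial human CA isozyme at 0.2 μM was run with the inhibitor-peptide conjugate as blocker. The substrate was 50 μM 4-nitrophenyl acetate in Tris buffer (9 mM Tris-HCl, 81 mM NaCl, 10% v/v acetonitrile, 1% v/v DMSO). Nitrophenol formation was followed by absorbance at 400 nm. Each run was done at least in triplicate.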

hCAI [2] = target: T2, hCAI (Homo sapiens, UniProt P00915); assay type: binding
Method in brief: (§2)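 Excess biotinylated conjugate was loaded onto streptavidin agarose in PBS for 2 h, then washed 3-4 times with PBS and 0.05% PBST. The resin was incubated overnight at 4 °C with hCAII and hCAI, added separately or as a mixture, then washed. It was boiled 10 min at 99 °C in SDS loading buffer with reducing agent and run on SDS-PAGE.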

[3] = tested on: mixture of hCAIX, hCAXII, hCAVB and hCAII; experiment: Pull-down experiment with a mixture of CA isozymes, SDS-PAGE; assay type: binding, human; conditions: [CA] = 1.00 μM, Fig. 4
hCAII [4] = target: T1, hCAII; assay type: binding; conditions: fluorescence visualization of SDS gel, Fig. 3b and 3c
Method in brief: as §2

hCAI [5] = target: T2, hCAI; experiment: Esterase activity inhibition; assay type: biochemical
Method in brief: as §1

T2 sequence (P00915 whole entry): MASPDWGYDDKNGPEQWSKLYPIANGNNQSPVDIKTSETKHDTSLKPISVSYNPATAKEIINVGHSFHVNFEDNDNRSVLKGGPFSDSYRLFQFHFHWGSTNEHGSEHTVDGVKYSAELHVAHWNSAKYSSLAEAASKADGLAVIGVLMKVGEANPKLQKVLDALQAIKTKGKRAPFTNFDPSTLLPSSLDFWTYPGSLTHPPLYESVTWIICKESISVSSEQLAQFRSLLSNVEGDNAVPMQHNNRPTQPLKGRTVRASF

| SMILES | increase of inhibitory activity against hCAII compared to 4-ABS (hCAII [1]) | pull-down, enzymes tested separately: capturing ability for hCAI (hCAI [2]; [hCA] = 0.57 μM, Fig. 3a, compared with 1, 2 and 7) | pull-down with mixture of ZW700-hCAII and CY3-hCAI: binding to hCAI (hCAI [2]; fluorescence visualization of SDS gel, Fig. 3b and 3c) | pull-down with mixture of CA isozymes: isozyme captured [3] | pull-down with mixture of ZW700-hCAII and CY3-hCAI: binding to hCAII (hCAII [4]) | increase of inhibitory activity against hCAI compared to 4-ABS (hCAI [5]; from IC50 values, esterase activity) | specificity in terms of enzymatic inhibitory activity (IC50) (hCAI [5]; hCAI versus hCAII and hCAIX) |
| --- | --- | --- | --- | --- | --- | --- | --- |
| CC(C)C[C@@H](NC(=O)[C@H](NC(=O)[C@@H](CC(=O)O)NC(=O)[C@H](NC(=O)[C@@H](CC(=O)O)NC(=O)c1ccc(S(N)(=O)=O)cc1)C(C)C)C(C)C)C(N)=O [Compound 9, 4-CBS-dvdvl] ({Benzoyl(4-SO2NH2)}-[dD][dV][dD][dV][dL]-NH2) | 2.6 fold | greatest capturing ability for hCAI | binds strongly | selective capturing of hCAII | binds strongly | 30 fold | good specificity for hCAI |
| CC(C)C[C@@H](NC(=O)[C@@H](CC(=O)O)NC(=O)c1ccc(S(N)(=O)=O)cc1)C(=O)N[C@H](CC(=O)O)C(=O)N[C@H](CC(=O)O)C(=O)N[C@H](Cc1c[nH]c2ccccc12)C(N)=O [Compound 7, 4-CBS-dlddw] ({Benzoyl(4-SO2NH2)}-[dD][dL][dD][dD][dW]-NH2) | ca. 17 fold |  |  | selective capturing of hCAII | significantly increased binding selectively to hCAII |  |  |
